From the EternaBench riboswitch data

Test system: MS2 coat protein
Assay: apparent Kd, MS2 coat protein; higher = weaker binding; RNA-MaP array; FMN 200 µM where present
In short: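 Stalled E. coli RNA polymerase transcribed each design on Illumina sequencing-chip clusters. The clusters were titrated with SNAP-549-labelled MS2 coat protein, starting at 0.7 or 1.5 nM and doubling up to 3 µM, first without ligand and then with constant ligand, in 100 mM Tris-HCl pH 7.5, 80 mM KCl, 4 mM MgCl2, BSA, DTT, yeast tRNA and Tween-20. Green signal was normalised to red-channel RNA signal and to the control-cluster median Fmax. The apparent Kd is the median of filtered binding-curve fits made for each cluster.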

[1] = designed as: ON switch for flavin mononucleotide, no ligand
[2] = ligand present: flavin mononucleotide, designed as: ON switch for flavin mononucleotide
[3] = designed as: OFF switch for flavin mononucleotide, no ligand
[4] = ligand present: flavin mononucleotide, designed as: OFF switch for flavin mononucleotide

Sequence | apparent Kd [1] [nM] | apparent Kd [2] [nM] | apparent Kd [3] [nM] | apparent Kd [4] [nM]
GGCGAACAGGCUAACAUGAGGAUCACCCAUGUGGACUCAUGGUAGGAUAUGCUGUACAAAGUACAGCAGAAGGGCCGGUGAGCC | 139 | 376 | – | –
CUCAUGUCAGGAUAUAGCCACAUGAGGAUCACCCAUGUGGACUAGAAGGGACAUGAGGAUCACCCAUGUAUGAA | – | – | 11.4 | 10.2
AGCUGUGGCCGAGGAUAUCUAAACCUCGAAAACGAAAUAUAAUCGAACAUGAGGAUCACCCAUGUAGAGAAGGCGGUCUCAGCA | – | – | 69.6 | 211
AAAAAGGCAGGAUAUACAUGAGGAUCACCCAUGUGAAAAAAAAAAAAAAAAAAAAAGUGUAGAAGGGUCAAAAA | – | – | 56.9 | 46.7
CCAGCCGUUCAAGGAUAUGACAUGAGGAUCACCCAUGUGAAGUCGAACAUUGAUGCACACCUUAGUCAGAAGGUGGAUGGGUCU | – | – | 30.9 | 96.5
UCAUACAUUCGAGGAUAUCGGUGAUUAAUUUUACGAGAAGGCGAUAUAAGAUUUAAUUUUUAAGACAUGAGGAUCACCCAUGUA | 30.7 | 29.6 | – | –
GUAGCUAUCGGAGGAUAUUCAUACCGGAAACGGACAUGAGGAUCACCCAUGUAGCGAAAGCCUUGGGAGAAGGCCGAUAGCUAC | 919 | 103 | – | –
UUAUGUCGCGUAGGAUAUCACUAGUGUUGUAAUUUAAUUGUAAUUACGAUGUGAGAAGGACGUACACAUGAGGAUCACCCAUGU | – | – | 20.3 | 16.2
GCAGACGUAGUGAGGAUAUGCUCUACCUCGGUAGAGCAGAAGGCACAUGAGGAUCACCCAUGUGGCUCCUCAUC | – | – | 15.6 | 21.9
AUCUUUAAGAUAGGAUAUAGUAUGAUGGUUUAAUUAGAAGGAUCUCACAUGAGGAUCACCCAUGUAAUAGGAUUACCCAUGUAU | – | – | 46.1 | 31.7
GUAGCUAUCGCAGGAUAUCCUCAGGCGAAAGCCACAUGAGGAUCACCCAUGUAUAUAAAGAAUAUGGAGAAGGGCGAUAGCUAC | 1670 | 185 | – | –
CAGUACUGAGGAUAUACAUGAGGAUCACCCAUGUGUUCGUGGUAGGAUAUCCGCAAAAGUAGAAGCCAGAAGGAGAUGUGCGUG | – | – | 17.7 | 13.9
GUAGCAUACCGAGGAUAUUCAUAUAGGAAACAAACAUGAGGAUCACCCAUGUGGCGAAAGCCUUGGGAGAAGGCGGAAUGCUAC | 115 | 21.1 | – | –
ACAUAAAUUCGAGGAUAUCGGUGAUAAAGAAGACGAGAAGGCGAUUUAAGAUAUAUGGUUAAAGACAUGAGGAUCACCCAUGUA | 32.1 | 29.7 | – | –
CGGUAUAUGAAGGGCGAAAGCCCACAUGAGGAUCACCCAUGUAGAAGGCGGGCCGCAACGCGGCCCGAGGAUAUACAAUAUACA | – | – | 6.5 | 12.4
CCAUUCAGAGGAUAUGCGCAUAGAUAAGACUUUUUUUUUUAACAUGAGGAUCACCCAUGUAGAAGGCUGUAACC | – | – | 23.2 | 23.1
GCUAUCGAACAGAAGGGACCGCGGCCGUGGCGGUCAGGAUAUGUAUGCAGUAGUGCCUACAUGAGGAUCACCCAUGUCCGCCGC | 629 | 218 | – | –
AUGCCUAAUGAGAAGGUGUAUAUAAAUUAUAUACAAGGAUAUCGGUCAAGCAUGAAAACAUGAGGAUCACCCAUGUUAAGGCAU | 7.57 | 6.36 | – | –
AAUUUGUGAAAAUUACAUGAGGAUCACCCAUGUUAGGGAAUGCAGGAUAUGUGGAAUAUUAUUUAACAGAAGGGCAAUAAUUUU | 56.3 | 41.6 | – | –
AAAUUGGUAGAGGAUAUCGCACAGGAUUUACUGCGAGAAGGCUGCACAUGAGGAUCACCCAUGUUUUGUUGCGA | – | – | 15.2 | 18.1
GAAUGUAAAGAGAAGGGCUACUGGUUGAAACCUGCGGCCUCUGGAACAUGAGGAUCACCCAUGUAGCAGGAUAUCUUUGCGUCA | – | – | 192 | 29.5
GUCGGAAACGACAAUGAUAGGACUGAGGAUAUACAUAAGUUUGUCCAUACAUGAGGAUCACCCAUGUAGAAGGCAGUCCUAUCU | – | – | 6.33 | 15.9
AUAAAACAUGAGGAUCACCCAUGUCAACAAAGUCGAGGAUAUGGGCAAAUAAAAUAAGAACCAGAAGGCGAAUUAU | 210 | 38.6 | – | –
GCCCGACAUGAGGAUCACCCAUGUGGGAAACCGCGAGGAUAUCCGGGCCCGAAAGGGCCCGGAGAAGGCGCCGGGC | 12.5 | 10.9 | – | –
